Measured values from paper PMC9394215 (Journal for Immunotherapy of Cancer, 2022).

Target: T1, human CD39 (Homo sapiens, UniProt P49961)
T1 sequence (P49961 1-510): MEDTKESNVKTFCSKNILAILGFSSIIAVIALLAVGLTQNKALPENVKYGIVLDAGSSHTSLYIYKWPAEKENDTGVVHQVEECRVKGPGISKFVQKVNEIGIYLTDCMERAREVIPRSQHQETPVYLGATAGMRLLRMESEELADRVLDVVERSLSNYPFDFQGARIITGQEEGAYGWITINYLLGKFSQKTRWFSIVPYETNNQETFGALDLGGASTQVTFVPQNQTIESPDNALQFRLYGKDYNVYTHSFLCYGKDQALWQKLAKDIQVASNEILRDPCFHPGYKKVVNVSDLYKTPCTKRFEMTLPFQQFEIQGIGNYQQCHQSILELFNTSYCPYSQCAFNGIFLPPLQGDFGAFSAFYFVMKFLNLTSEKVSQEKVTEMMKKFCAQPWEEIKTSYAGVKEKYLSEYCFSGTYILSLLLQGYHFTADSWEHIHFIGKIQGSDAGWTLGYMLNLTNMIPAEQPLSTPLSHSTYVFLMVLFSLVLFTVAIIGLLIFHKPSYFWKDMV
Format: biochemical
Conditions: for inhibition of CD39 (in words): library screen at 10 µM, figure 3
Outline: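 CD39 came from human umbilical cord membranes (50.0 ng protein per well). Substrate was 50 µM ATP in 10 mM HEPES, 2 mM CaCl2, 1 mM MgCl2, pH 7.4, with ≤2% DMSO. Enzyme and test compound were preincubated 5 min at 37°C; reaction ran 15 min at 37°C. Malachite green/molybdate was added and A600 read after 20 min at 25°C, minus a heat-denatured enzyme blank. Screening was at 10 µM; curves spanned 0.1–300 µM; n=3.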

SMILES | inhibition of CD39 (in words) | inhibition at 10 µM (read-out: inhibition of human CD39)
CCc1cc2c(cc1N1CCC(N3CCOCC3)CC1)C(C)(C)c1[nH]c3cc(C#N)ccc3c1C2=O [alectinib, Alectinib] | did not inhibit | –
C[C@@H](Oc1cc(-c2cnn(C3CCNCC3)c2)cnc1N)c1c(Cl)ccc(F)c1Cl [critozinib, Crizotinib] | did not inhibit | –
Cc1ccc(C(=O)Nc2ccc(CN3CCN(C)CC3)c(C(F)(F)F)c2)cc1C#Cc1cnc2cccnn12 [ponatinib, Ponatinib] | – | 33%
